Data on 13 compounds can be found in ChEMBL document CHEMBL1155785 (Bioorg Med Chem, 2008).

Active and inactive are the calls of the source. No cut-off for these calls is given here.

Assay [1] has as its target T1, Receptor-type tyrosine-protein phosphatase F (Homo sapiens, UniProt P10586). Put plainly: Inhibition of human recombinant LAR at 20 ug/mL. Summed up: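 Single-concentration test at 20 µg/mL. Recombinant LAR (300 nM) was preincubated 10 min with compound at pH 8.0 (Tris/NaCl/EDTA/DTT). Hydrolysis of 2 mM pNPP (stock in substrate buffer) was then followed at pH 6.0 MES buffer, room temperature. Initial rate was taken at 405 nm and expressed as % inhibition.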

In assay [2] the target is T1, Receptor-type tyrosine-protein phosphatase F. Put plainly: Inhibition of human recombinant LAR upto 100 uM. The following applies: in the assay text read “at 20 ug/mL” for “upto 100 uM”. Summed up:
(§1)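 Recombinant LAR (300 nM) was preincubated 10 min with inhibitor in DMSO in pH 8.0 buffer (50 mM Tris, 50 mM NaCl, 2 mM EDTA, 2 mM DTT). Reaction was started with pH 6.0 MES substrate buffer holding 2 mM pNPP, at room temperature. pNP release was read continuously at 405 nm, using the initial linear rate. IC50 came from a Hill-equation nonlinear fit, mean ± SD of three replicates.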

The target is the same in assay [3]. Put plainly: Inhibition of human recombinant LAR.
For assay [4] the target is unchanged. Put plainly: Inhibition of dialyzed human LAR assessed as recovery of enzyme activity at 20 uM after 24 hrs. Summed up: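 LAR (1500 nM) was preincubated 10 min at pH 8.0 with 20 µM inhibitor or 2% DMSO, then dialyzed against enzyme buffer. Aliquots were withdrawn at set times up to 24 h and assayed for pNPP phosphatase activity at pH 6.0, read at 405 nm.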

The target in assay [5] is T2, Receptor-type tyrosine-protein phosphatase C (Homo sapiens, UniProt P08575).
T2 sequence (P08575 whole entry): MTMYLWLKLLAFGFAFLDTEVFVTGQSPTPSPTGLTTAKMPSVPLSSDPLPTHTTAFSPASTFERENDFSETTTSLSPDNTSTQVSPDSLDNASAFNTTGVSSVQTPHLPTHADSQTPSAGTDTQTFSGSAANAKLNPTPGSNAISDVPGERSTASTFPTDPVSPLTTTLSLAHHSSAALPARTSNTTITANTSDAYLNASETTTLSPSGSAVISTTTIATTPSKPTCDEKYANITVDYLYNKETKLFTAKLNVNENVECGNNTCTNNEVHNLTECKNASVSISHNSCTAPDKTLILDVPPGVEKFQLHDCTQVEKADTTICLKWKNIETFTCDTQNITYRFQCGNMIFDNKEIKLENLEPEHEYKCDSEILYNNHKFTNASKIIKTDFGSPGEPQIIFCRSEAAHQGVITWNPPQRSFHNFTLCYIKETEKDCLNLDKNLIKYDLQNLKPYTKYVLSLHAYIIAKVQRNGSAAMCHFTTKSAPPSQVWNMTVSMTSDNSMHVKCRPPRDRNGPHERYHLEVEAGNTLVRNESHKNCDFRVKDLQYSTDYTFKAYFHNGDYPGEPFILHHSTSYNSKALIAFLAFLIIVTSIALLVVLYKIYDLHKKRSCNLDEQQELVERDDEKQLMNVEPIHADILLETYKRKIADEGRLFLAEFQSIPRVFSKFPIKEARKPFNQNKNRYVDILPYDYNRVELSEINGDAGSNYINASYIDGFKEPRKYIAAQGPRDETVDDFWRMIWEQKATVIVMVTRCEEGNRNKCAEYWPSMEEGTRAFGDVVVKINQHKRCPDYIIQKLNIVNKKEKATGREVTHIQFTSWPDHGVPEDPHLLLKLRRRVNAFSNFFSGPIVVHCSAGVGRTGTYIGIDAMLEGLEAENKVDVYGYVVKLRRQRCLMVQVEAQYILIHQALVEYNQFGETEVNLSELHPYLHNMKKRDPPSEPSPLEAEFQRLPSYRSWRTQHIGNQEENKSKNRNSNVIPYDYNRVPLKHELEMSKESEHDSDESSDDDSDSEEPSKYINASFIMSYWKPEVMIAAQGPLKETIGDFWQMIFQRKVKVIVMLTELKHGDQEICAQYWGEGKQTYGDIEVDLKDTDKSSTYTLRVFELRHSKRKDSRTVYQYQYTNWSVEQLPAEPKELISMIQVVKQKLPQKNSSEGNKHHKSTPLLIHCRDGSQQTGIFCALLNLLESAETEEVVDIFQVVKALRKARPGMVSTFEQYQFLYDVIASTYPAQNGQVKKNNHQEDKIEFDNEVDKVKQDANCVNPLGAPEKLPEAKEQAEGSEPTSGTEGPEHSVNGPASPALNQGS
Put plainly: Inhibition of CD45.

The target in assay [6] is T3, Tyrosine-protein phosphatase non-receptor type 1 (Homo sapiens, UniProt P18031).
T3 sequence (P18031 whole entry): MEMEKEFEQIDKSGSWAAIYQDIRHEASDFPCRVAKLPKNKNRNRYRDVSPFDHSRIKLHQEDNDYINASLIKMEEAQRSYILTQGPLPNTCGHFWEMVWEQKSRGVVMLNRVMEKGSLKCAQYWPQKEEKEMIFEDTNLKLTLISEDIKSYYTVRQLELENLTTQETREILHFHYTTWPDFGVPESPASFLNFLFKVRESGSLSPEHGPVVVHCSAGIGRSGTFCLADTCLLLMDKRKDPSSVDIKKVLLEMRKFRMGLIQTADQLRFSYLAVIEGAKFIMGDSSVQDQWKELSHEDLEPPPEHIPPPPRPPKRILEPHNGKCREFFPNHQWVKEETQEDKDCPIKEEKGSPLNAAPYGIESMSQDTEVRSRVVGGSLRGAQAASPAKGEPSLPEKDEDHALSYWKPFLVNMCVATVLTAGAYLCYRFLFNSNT
Put plainly: Inhibition of PTP1B.

In assay [7] the target is T1, Receptor-type tyrosine-protein phosphatase F. Put plainly: Inhibition of LAR. Summed up:
as §1

Assay [8] concerns the target T4, Tyrosine-protein phosphatase non-receptor type 2 (Homo sapiens, UniProt P17706).
T4 sequence (P17706 whole entry): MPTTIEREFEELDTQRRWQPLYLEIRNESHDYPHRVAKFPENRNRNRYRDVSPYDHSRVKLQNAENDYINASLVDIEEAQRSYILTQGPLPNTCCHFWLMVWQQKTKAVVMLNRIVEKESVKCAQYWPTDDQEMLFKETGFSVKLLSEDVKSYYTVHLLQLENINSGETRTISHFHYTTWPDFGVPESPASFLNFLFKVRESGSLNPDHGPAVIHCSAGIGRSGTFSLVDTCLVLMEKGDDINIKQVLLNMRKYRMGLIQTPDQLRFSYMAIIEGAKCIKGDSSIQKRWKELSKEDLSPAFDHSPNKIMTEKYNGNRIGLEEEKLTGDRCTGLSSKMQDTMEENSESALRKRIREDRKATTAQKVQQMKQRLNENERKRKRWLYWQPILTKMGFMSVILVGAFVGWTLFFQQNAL
Put plainly: Inhibition of TCPTP.

Assay [9] in a line: Inhibition of Yersinia PTPase. Also on record: species or system Yersinia sp.

T1 sequence (P10586 whole entry): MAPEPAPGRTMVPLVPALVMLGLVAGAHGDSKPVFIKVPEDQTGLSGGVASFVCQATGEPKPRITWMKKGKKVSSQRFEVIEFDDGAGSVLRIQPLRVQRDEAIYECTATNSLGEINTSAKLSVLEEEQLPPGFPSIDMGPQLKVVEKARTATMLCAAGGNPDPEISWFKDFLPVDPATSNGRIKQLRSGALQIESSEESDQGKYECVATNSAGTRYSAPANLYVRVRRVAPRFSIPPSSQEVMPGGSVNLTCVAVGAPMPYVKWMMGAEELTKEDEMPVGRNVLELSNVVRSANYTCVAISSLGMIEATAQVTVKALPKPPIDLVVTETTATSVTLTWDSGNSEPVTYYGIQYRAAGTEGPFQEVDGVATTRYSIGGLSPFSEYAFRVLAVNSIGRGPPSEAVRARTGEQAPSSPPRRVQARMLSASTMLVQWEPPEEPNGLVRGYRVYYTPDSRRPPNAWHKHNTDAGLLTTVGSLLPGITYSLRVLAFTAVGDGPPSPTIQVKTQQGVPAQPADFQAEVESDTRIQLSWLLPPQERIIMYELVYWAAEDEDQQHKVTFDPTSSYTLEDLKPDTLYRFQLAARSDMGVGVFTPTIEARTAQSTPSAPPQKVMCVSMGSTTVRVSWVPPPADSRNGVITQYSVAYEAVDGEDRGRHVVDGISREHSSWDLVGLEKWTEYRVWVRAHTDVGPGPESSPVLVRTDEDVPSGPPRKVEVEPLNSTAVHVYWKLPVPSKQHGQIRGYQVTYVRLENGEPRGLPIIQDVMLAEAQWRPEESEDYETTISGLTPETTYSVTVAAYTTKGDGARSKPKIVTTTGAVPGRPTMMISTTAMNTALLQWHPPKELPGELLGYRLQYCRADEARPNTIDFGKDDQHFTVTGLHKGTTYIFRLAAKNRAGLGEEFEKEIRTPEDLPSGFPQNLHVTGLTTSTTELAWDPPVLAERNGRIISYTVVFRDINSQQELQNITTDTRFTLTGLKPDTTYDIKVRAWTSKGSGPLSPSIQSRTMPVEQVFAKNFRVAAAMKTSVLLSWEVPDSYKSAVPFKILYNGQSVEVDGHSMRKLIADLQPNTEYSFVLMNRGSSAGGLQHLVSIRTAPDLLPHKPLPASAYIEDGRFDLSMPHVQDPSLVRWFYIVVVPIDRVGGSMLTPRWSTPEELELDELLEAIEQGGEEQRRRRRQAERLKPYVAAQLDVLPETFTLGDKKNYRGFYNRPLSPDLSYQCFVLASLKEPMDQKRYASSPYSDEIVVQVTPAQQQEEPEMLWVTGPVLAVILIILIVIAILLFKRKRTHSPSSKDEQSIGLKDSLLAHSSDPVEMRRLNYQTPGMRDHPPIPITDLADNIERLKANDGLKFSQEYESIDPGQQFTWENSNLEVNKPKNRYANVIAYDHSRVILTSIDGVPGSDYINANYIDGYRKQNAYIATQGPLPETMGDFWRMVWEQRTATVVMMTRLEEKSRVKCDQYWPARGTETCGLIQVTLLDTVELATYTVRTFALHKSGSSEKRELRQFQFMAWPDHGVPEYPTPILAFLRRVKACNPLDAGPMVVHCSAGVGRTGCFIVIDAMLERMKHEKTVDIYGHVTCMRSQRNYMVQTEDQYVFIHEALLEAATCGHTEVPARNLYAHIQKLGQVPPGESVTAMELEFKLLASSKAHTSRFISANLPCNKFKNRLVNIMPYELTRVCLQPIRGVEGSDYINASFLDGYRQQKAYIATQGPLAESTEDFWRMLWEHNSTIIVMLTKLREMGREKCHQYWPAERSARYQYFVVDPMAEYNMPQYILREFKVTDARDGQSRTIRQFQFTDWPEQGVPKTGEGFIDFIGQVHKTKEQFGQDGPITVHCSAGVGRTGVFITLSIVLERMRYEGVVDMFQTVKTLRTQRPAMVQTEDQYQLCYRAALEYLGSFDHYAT

`COC(=O)c1ccc(OC)c(C=O)c1CC=O`: the inhibition in assay [1] is below 5%. For the same compound, the outcome in assay [2] was inactive. `COc1ccc2c(c1C=O)CC(O)OC2=O` (stereo unspecified): the IC50 in assay [3] turned out to be 21800 nM.

As for `COc1ccc2c(c1C=O)CC(O)OC2` (stereo unspecified), the inhibition in assay [1] is 20%. In addition, the result in [4] was Active. Regarding `COc1ccc(C(=O)O)c(CCO)c1CO`, the inhibition in assay [1] was below 5%. In addition, the outcome in assay [2] was inactive. With `COc1c(C=O)c2c(c3c1CC(C)(C)C3)C(=O)OC(O)C2` (stereo unspecified), in assay [3], the IC50 came out at 1530 nM. In the case of `COc1ccc2c(c1C=O)CCOC2=O`, in assay [1], the inhibition is below 5%. `O=C(O)COc1c(O)cc(-c2cc(C(F)(F)F)cc(C(F)(F)F)c2)cc1OCc1cccc(C(F)(F)F)c1`: the values for the IC50 in assay [5], in assay [6] and in [7] were 280 nM, 2000 nM and 116000 nM, respectively. In the case of `CC(=O)NC(Cc1ccc(N(C(=O)C(=O)O)c2ccccc2C(=O)O)c2ccccc12)C(=O)NCCCCCOc1cc2ccccc2cc1C(=O)O` (stereo unspecified), the Ki in assay [8] was 49 nM; in [7], 1300 nM. Consider `COC(=O)c1ccc(OC)c(CO)c1CCO`, for which the inhibition in assay [1] was below 5%. In addition, the outcome in assay [2] was inactive. In the case of `COc1ccc2c(c1)CC(O)OC2=O` (stereo unspecified), the inhibition in assay [1] was below 5%. In the case of `O=C(O)C(=O)c1ccc(OCc2cc(COc3ccc(C(=O)C(=O)O)cc3)cc(COc3ccc(C(=O)C(=O)O)cc3)c2)cc1`, the IC50 in [9] stood at 1700 nM. For the compound `CSc1ccnc(C[S+]([O-])c2nc3cc(OC(C)C)ccc3[nH]2)c1` (stereo unspecified), the IC50 in [8] stood at 680 nM; in assay [7], 18200 nM. `O=C(O)COc1c(C(=O)O)sc(-c2ccc(NC(=O)c3cccnc3)cc2)c1Br` came in with a half-maximal inhibitory concentration (IC50) in assay [7] of 320000 nM.

As usually defined, the inhibition is the relative decrease from the control value, in per cent. A word on the IC50: it is the point on the concentration scale where inhibition reaches its midpoint. Broadly, the Ki is the dissociation constant of the complex between target and ligand, obtained from inhibition or displacement.
